Source: PubChem BioAssay
RORa activator: activators of orphan receptor RORA, primary screen, cell-based, luminescence; Nuclear receptor ROR-alpha (Homo sapiens), P35398; CHO-K1 Gal4-RORA LBD luciferase reporter; percent increase over mock-subtracted basal signal; activation, % at 10 µM; 65,000 tested, 1.5% active; AID 560, 2006;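 active = activation above the mean of all tested compounds plus 3 SD, cut at about 49% in these data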;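 also: 0% = DMSO-treated RORA cells and 100% = added signal equal to DMSO minus mock-transfected cells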
Target sequence (P35398 whole entry, looked up, the tested form may be a part): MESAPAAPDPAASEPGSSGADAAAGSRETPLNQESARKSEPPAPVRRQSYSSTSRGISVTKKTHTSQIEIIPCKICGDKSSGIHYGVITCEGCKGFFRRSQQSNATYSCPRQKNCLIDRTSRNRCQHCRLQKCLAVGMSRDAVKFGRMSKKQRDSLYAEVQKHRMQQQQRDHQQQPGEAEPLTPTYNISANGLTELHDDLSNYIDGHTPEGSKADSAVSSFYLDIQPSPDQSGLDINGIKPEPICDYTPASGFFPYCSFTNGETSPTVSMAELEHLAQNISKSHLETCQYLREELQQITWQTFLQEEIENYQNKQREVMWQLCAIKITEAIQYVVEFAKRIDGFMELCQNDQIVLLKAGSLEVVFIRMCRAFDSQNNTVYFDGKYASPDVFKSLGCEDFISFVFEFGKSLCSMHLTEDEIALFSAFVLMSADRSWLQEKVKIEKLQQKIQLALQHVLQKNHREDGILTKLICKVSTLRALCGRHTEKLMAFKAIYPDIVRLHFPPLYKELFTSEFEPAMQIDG
HEK293 NFkB inh: inhibitors of PMA/ionomycin-induced NF-kB reporter, primary screen, antigen receptor NF-kB inhibitor project, cell-based, HEK-293 luciferase reporter, luminescence; inhibition, % at 3 µM; HEK-293 NF-kB luciferase reporter; 62,000 tested, 0.21% active;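 active = inhibition above the mean of all tested compounds plus 3 SD, cut at about 40% in these data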;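 also: 0% = stimulated DMSO wells and 100% = 10 µM reference inhibitor 5653914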
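Material: HEK-293 cells with stable firefly luciferase reporter driven by four HIV NF-kB elements / Also added: PMA plus ionomycin mix as NF-kB-activating stimulus / Compound dosing: 3 µM once, 0.30% DMSO / Times: 1 h pretreatment, 16 h stimulation, 37 °C / Signal: luminescence / Evaluation: per-plate % inhibition versus controls / Benchmarks: DMSO and 10 µM reference inhibitor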
Jurkat tox 60K: cytotoxicity toward Jurkat T cells, primary screen, cytotoxicity control, cell-based, Jurkat E6.1, 60K MLSMR library; 56,000 tested, 1.2% active; inhibition, % at 4 µM; Jurkat E6.1 viability, ATP luminescence, 48 h; AID 463, 2006;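 active = inhibition above the mean inhibition of all tested compounds plus 3 SD, cut at about 28% in these data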
SF-1 act: activators of human SF-1, primary screen, cell-based, CHO-K1, Gal4-SF-1 LBD, luciferase luminescence; 65,000 tested, 1.9% active; Steroidogenic factor 1 (Homo sapiens), Q13285; CHO-K1 Gal4-SF-1 LBD luciferase reporter; % increase over DMSO SF-1-specific signal; activation, % at 10 µM;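 active = activation above the mean activation of all tested compounds plus 3 SD, cut at about 50% in these data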
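Test system: CHO-K1 cells co-transfected with Gal4 DBD–human SF-1 LBD, 5xGal4 luciferase reporter. Quantity: 4,000 cells per well. Compound: 10 µM only. Incubation: compound added 1 h post-seeding, 20 h exposure at 37 °C, 5% CO2. Detection: SteadyLite luciferase luminescence. Replication: one test per compound.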
Active calls of the source: *; x = not tested or not shown. Sampled rows, rich in hits. Any-hit rate of the full collection: about 3.9%.

SMILES	RORa activator	HEK293 NFkB inh	Jurkat tox 60K	SF-1 act
C1CNCCNCCCNCCNC1	-10.6	x	x	-12.7
CCCCCCOc1ccc(OCC(O)CN2C(=O)NC(C)(C)C2=O)cc1 (stereo unspecified)	62.0*	6.8	1.6	35.9
COc1ccc2c(c1OC)C(=O)N1c3cccc(Cl)c3C(=O)OC21 (stereo unspecified)	1.3	9.3	-3.3	-2.8
CN(C)CCC(=O)c1ccc2c(c1)OCO2	-19.6	10.0	8.6	5.3
CC1(C)CC(=O)C2=C(C1)Nc1ccccc1NC2c1ccccn1 (stereo unspecified)	-16.2	6.7	3.4	-9.0
CCCOc1c(OC)cccc1C1CC(=O)Nc2cc(OC)c(OC)c(OC)c21 (stereo unspecified)	8.9	97.8*	3.4	-5.3
COC(=O)C1CCN(C(=O)C2CCCCC2)CC1	6.6	13.7	2.0	9.9
O=C(NCc1ccccc1)N1CCn2c(nc3ccccc32)C1	-1.1	14.0	-3.9	-14.1
CCn1c(SCc2c(F)cccc2Cl)nnc1-c1ccco1	-4.6	-0.3	1.6	14.1
CCOC(=O)Cn1nc(-c2ccc(Cl)cc2)cc1N	16.3	12.5	x	1.3
CCOc1ccc(/C=C\C(C)=N\O)cc1	72.3*	-54.6	7.4	6.4
COc1ccc(-c2nnc(SCC(=O)NC(C)c3ccccc3)o2)cc1OC (stereo unspecified)	-3.5	-13.0	1.7	-6.5
O=C(NCCc1ccccc1)C1CCN(S(=O)(=O)c2ccc(-c3nn[nH]n3)cc2)CC1	-16.7	23.5	6.8	-2.1
Cc1noc(C)c1CSc1nc2[nH]ncc2c(=O)n1-c1ccccc1	-6.4	32.3	83.3*	-10.9
c1ccc2nc3c(nc2c1)c1ccccc1n3CCN1CCOCC1	14.1	-31.1	1.1	91.3*
Brc1ccc(-c2cnc(-c3cccs3)o2)cc1	12.7	-11.8	1.8	51.9*
CCC(=O)OC1=C2C(=Nc3c(c(=O)n(C)c(=O)n3C)C2c2ccccc2)c2ccccc21 (stereo unspecified)	1.6	x	x	9.9
Cc1ccccc1-c1nnc(-c2ccc(Br)cc2)o1	32.5	-7.0	-1.4	76.8*
CCOc1cc(C)c(Cl)cc1S(=O)(=O)NCC1CCCO1 (stereo unspecified)	-0.6	-0.2	0.2	8.7
O=C(NC1CCCC1)c1cccc(S(=O)(=O)N2CCCCC2)c1	-11.8	16.3	4.3	-1.2
O=c1oc2ccccc2cc1-c1nnc(-c2cccc(Br)c2)o1	28.6	6.3	-0.3	53.1*
Cc1noc(C)c1CSc1nc2ccccc2c(=O)n1-c1ccc(F)cc1F	8.9	22.1	91.7*	19.2
O=C(CSc1n[nH]c(-c2ccccc2O)n1)N1CCCc2ccccc21	-2.5	8.4	62.3*	14.8
COc1ccccc1N(CCC#N)C(=O)CSc1nc(-c2ccccc2)cn1N	-2.3	6.8	-0.4	-12.2
Cc1cccc(NC(=O)C2CCN(S(=O)(=O)c3cccc4cccnc34)CC2)n1	-2.4	17.5	-1.6	2.2
SMILES	RORa activator	HEK293 NFkB inh	Jurkat tox 60K	SF-1 act
Cc1ccc(-c2noc(-c3cccs3)n2)cc1	37.9	-41.7	-1.9	25.7
CCOC(=O)c1cnc2c(-c3ccccc3)cnn2c1N	-4.6	-47.7	-11.2	52.4*
Cc1cc2c(cc1C)NC(c1c(C)n(C)n(-c3ccccc3)c1=O)C1=C(CC(C)(C)CC1=O)N2 (stereo unspecified)	35.6	0.2	x	61.6*
O=C(NCC1CCCO1)c1cc(-c2ccccc2)on1 (stereo unspecified)	90.6*	-19.3	10.8	67.5*
CC(=O)c1sc(-c2c(C)nc3sccn23)nc1C1CCCC1	2.0	21.9	10.0	-13.0
CCc1nnc(NC(=O)Nc2ccccc2OC)s1	-14.6	13.9	5.9	13.1
CCC12CCCN3CCC4(C(=C(C(=O)OC)C1)Nc1ccccc14)C32 (stereo unspecified)	-9.5	15.7	1.1	0.0
CCCCOC(=O)Nc1ccc(N2CCCCC2)cc1	94.6*	-31.4	x	64.5*
CCN(CC)c1ccc(/C=N/n2nnnc2N)c(O)c1	26.5	-2.1	13.0	20.5
Clc1ccc(CCNc2ncnc3nc[nH]c23)cc1	-15.8	15.5	34.7*	-18.9
O=C(CS(=O)(=O)c1ccccc1)c1ccc2c(c1)OCCO2	34.9	17.2	5.6	51.5*
Cc1ccc2oc(Nc3nc(C)cc(C)n3)nc2c1	52.2*	-14.2	6.3	21.9
O=C(COc1ccc(F)cc1)Nc1nccs1	101.9*	-23.4	10.6	42.1
O=C(O)c1cc2ccccc2n1-c1ccccc1	9.7	6.1	-6.4	-3.2
Cc1ccc(CCNC(=O)C2CCC(=O)N2C2CCCC2)cc1 (stereo unspecified)	6.5	18.0	-5.1	9.1
COc1ccc(CNC(=O)c2noc3c2CCCC3)cc1	54.8*	5.1	8.8	42.0
CCCCCOc1ccc(CN2CCOCC2)cc1Cl	39.9	-15.1	-6.1	61.3*
Cc1ccc(Nc2ncnc3nc[nH]c23)cc1Cl	66.9*	-22.9	-1.7	43.4
O=C(Cn1ncc2c1-c1ccccc1OC2)N1CCN(Cc2ccc3c(c2)OCO3)CC1	-5.5	18.7	11.1	2.0
CN(C)/C=N/c1nc2ccc3c(c2s1)CCCC3	65.7*	-29.3	-1.6	59.3*
COc1ccccc1CNC(=O)CN(C)CC(=O)Nc1cccc(F)c1	-19.0	6.9	-0.1	-12.7
COc1cccc(Oc2cnc(N)nc2-c2ccc(OC)cc2O)c1	45.0	43.4*	91.0*	41.5
CCOC(=O)CN(C(=O)CSc1nnc2c(n1)[nH]c1ccc(OC)cc12)c1ccc(F)cc1	0.6	12.5	2.1	15.3
c1cncc(-c2nnc(-c3ccco3)o2)c1	14.7	0.8	0.2	14.4
c1ccc(-c2nc(N3CCCCCC3)c3ccccc3n2)nc1	-78.7	10.7	72.2*	-86.4
SMILES	RORa activator	HEK293 NFkB inh	Jurkat tox 60K	SF-1 act
C=CCn1c(SCc2c(C)noc2C)nc2sc3c(c2c1=O)CCCCC3	-13.5	-4.7	6.3	-6.9
CCN(CC)c1ccc2cc(-c3nc4ccccc4n3C)c(=O)oc2c1	-2.6	39.9*	98.8*	-17.8
COCCCN(C(C)=O)c1nc(-c2ccccc2)cs1	34.9	0.0	-4.7	78.9*
Clc1ccc2nc(CSc3nnc(-c4c[nH]c5ccccc45)o3)cn2c1	-11.6	25.6	5.7	1.3
Brc1ccc2c(c1)c1nc3ccccc3nc1n2CCN1CCOCC1	15.7	1.6	5.4	24.8
Cc1ccc2[nH]c(C(=O)O)c(-c3ccccc3)c2c1	23.5	2.9	5.6	-9.0
CCOC(=O)c1sc2nc(SCC#N)n(CCCN3CCCC3=O)c(=O)c2c1C	-10.2	0.4	x	-3.1
COc1ccc(CNC(=O)NC2CCCCC2)cc1	3.6	2.1	-8.8	50.0*
CN(C)c1ccc(-c2nn3c(-c4ccncc4)nnc3s2)cc1	23.3	-4.9	5.0	5.2
COc1ccc(NC(C)=O)cc1NC(=O)CN1CCN(CC(=O)Nc2ccc(Cl)cc2)CC1	10.3	13.3	-1.5	2.2
CC(=O)Nc1ccccc1OCC(=O)c1ccc2c(c1)OCO2	65.2*	-8.8	x	24.9
COc1cc(C2=NOC(C(=O)NCc3ccco3)C2)cc(OC)c1OC (stereo unspecified)	81.5*	32.8	73.2*	55.2*
COc1cc2c(c(OC)c1)C(c1cccc(OC)c1OC)CC(=O)N2 (stereo unspecified)	-7.9	9.1	1.6	-1.2
Cc1nc(-c2ccc3c(c2)OCO3)cs1	0.5	7.2	x	1.3
COc1ccc2c(c1OC)C(=O)N1c3ccccc3COC21 (stereo unspecified)	81.9*	-6.4	9.0	51.1*
CCOC(=O)c1c(C)c(C(=O)Nc2cc(F)ccc2F)c(C)n1C	38.8	16.8	40.0*	35.3
